The test system of data set [1] is Mus musculus. The data set is described as follows: Apparent toxicity in SCID mouse xenografted with human MDA231 cells at 60 mg/kg, ip administered 3 times a week for a total of 9 doses. The data set is classed as organism-based. The arrangement: dose 60 mg/kg, route intraperitoneal. As to conditions: in vivo.
In data set [2] the test system is MDA-MB-231. Description: Antitumor activity against human MDA231 cells xenografted in SCID mouse assessed as tumor growth inhibition at 60 mg/kg, ip administered 3 times a week for a total of 9 doses measured on day 40. Format: functional, organism-based. The arrangement: dose 60 mg/kg. An outline of the steps:
(§1)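 Female SCID mice, 6 per group, given 1.5 million MDA-231-M2 cells into the mammary fat pad. Once tumours were palpable, vehicle or compound was given at 60 mg/kg IP 3 times weekly for 9 injections. Mice sacrificed on day 40. Lungs fixed in 10% Bouin's and surface metastases counted by stereomicroscope. Primary tumour volume also recorded. Groups compared to vehicle by unpaired Student t test.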

Data set [3] has as its system Mus musculus. The data set is described as follows: Toxicity in SCID mouse xenografted with human MDA231 cells assessed as body weight loss at 60 mg/kg, ip administered 3 times a week for a total of 9 doses. Format: organism-based. The arrangement: dose 60 mg/kg, route intraperitoneal. As to conditions: in vivo.
The test system of data set [4] is MDA-MB-231. Description: Cytotoxicity against human MDA231 cells at 50 uM. The data set is classed as functional, cell-based.
Data set [5] addresses Insulin receptor (Homo sapiens) (UniProt P06213). Description: Inhibition of INSR at 1 uM.
The subject of the next data set is Cancer cell lines. Description: Antitumor activity against human MDA231 cells xenografted in SCID mouse assessed as inhibition of lung metastases of cancer cells at 60 mg/kg, ip administered 3 times a week for a total of 9 doses measured on day 40 by stereomicroscopic analysis. Set-up: dose 60 mg/kg. The data set is classed as functional, organism-based. An outline of the steps: as §1

In data set [6] the target is BDNF/NT-3 growth factors receptor (Homo sapiens) (UniProt Q16620). The data set is described as follows: Inhibition of TRKB at 1 uM.
For data set [7], the target named is T1, Focal adhesion kinase 1 (Homo sapiens, UniProt Q05397). Description: Inhibition of human recombinant full-length FAK using ATP and Poly Glu:Tyr as substrate after 4 hrs by luminescence analysis. An outline of the steps: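 Human recombinant full-length FAK incubated 4 h at room temperature in kinase buffer with ATP and Poly Glu:Tyr substrate, with or without compound at various concentrations.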
Target sequence in this assay (Q05397 whole entry): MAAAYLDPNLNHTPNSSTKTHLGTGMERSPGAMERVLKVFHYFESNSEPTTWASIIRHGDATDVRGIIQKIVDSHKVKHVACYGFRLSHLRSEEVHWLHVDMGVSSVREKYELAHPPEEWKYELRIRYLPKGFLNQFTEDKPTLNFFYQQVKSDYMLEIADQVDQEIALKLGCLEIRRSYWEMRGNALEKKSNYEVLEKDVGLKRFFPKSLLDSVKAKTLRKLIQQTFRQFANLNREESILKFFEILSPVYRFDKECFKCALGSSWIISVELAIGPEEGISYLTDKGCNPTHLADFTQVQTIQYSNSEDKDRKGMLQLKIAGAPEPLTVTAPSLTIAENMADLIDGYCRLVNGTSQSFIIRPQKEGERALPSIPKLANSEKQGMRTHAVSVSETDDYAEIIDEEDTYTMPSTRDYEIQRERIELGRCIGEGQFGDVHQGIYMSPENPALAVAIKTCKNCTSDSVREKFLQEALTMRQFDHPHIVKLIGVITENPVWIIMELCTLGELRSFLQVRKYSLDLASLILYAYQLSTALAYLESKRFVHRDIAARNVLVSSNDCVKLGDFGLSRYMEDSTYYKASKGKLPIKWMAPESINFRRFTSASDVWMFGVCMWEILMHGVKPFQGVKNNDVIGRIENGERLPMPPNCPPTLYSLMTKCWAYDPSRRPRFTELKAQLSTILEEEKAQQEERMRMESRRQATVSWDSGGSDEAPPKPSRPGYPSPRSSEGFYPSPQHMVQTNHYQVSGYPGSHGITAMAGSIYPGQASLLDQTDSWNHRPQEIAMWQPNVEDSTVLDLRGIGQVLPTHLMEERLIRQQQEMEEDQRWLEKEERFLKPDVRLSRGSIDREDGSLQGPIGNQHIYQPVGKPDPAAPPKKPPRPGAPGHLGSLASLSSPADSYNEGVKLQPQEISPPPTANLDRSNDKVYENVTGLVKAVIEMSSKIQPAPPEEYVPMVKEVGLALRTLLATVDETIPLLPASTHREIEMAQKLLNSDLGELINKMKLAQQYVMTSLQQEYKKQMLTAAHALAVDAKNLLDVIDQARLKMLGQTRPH

The target in data set [8] is RAC-alpha serine/threonine-protein kinase (Homo sapiens, UniProt P31749). The data set is described as follows: Inhibition of AKT-1.
For data set [9], the target named is Protein kinase C alpha type (Homo sapiens, UniProt P17252). Description: Inhibition of PKCalpha.
Data set [10] relates to MDA-MB-231. Description: Antiangiogenic activity in human MDA231 cells assessed as inhibition of cell migration at 10 uM after 12 to 24 hrs by wound healing migration assay. The data set is classed as functional, cell-based. The method, boiled down:
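MDA-231 cells grown on coverslips for 24 h, wounded by scraping with a micropipette tip, washed, then kept in fresh medium at 37 °C with compound at 10 μM final or DMSO. Photographed at 12 and 24 h. Remaining wound area measured. DMSO set to 0% inhibition. Mean ± SD of five independent experiments.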

Data set [11] has as its target T1, Focal adhesion kinase 1. The data set is described as follows: Inhibition of FAK phosphorylation in EGF-stimulated human MDA231 cells using [gamma32P]ATP as substrate at 50 uM after 2 hrs by scintillation counting. Format: cell-based. The method, boiled down:
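MDA231 cells serum-starved overnight, treated with compound for 2 h, then stimulated with 20 ng/mL EGF for 30 min. Lysates immunoprecipitated with polyclonal anti-FAK. The immunocomplex was assayed in Hepes/MgCl2/MnCl2 buffer with 3 μCi/nmol [γ-32P]-ATP. Reactions stopped by boiling in SDS sample buffer. Bands excised after SDS-PAGE and counted by scintillation. Figure legend gives N = 4.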

Data set [12] relates to MDA-MB-231. Description: Antiinvasive activity in human MDA231 cells at 10 uM after 48 hrs by Matrigel matrix assay. The data set is classed as functional. The method, boiled down: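 Serum-starved MDA-231 cells (30,000) placed with or without compound (10 μM) in the upper compartment of 8-µm Matrigel-coated Boyden chambers. Lower compartment held DMEM 0.2% BSA with 10% serum. Invasion ran 48 h, then invaded cells were fixed, stained and counted under a 40× objective. DMSO normalized to 0% inhibition. Mean ± SD, five experiments.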

Calls of active or inactive are those of the source. The rule behind the calls is not given here.

Sequence of Insulin receptor (Homo sapiens) (P06213 28-758 limits assumed): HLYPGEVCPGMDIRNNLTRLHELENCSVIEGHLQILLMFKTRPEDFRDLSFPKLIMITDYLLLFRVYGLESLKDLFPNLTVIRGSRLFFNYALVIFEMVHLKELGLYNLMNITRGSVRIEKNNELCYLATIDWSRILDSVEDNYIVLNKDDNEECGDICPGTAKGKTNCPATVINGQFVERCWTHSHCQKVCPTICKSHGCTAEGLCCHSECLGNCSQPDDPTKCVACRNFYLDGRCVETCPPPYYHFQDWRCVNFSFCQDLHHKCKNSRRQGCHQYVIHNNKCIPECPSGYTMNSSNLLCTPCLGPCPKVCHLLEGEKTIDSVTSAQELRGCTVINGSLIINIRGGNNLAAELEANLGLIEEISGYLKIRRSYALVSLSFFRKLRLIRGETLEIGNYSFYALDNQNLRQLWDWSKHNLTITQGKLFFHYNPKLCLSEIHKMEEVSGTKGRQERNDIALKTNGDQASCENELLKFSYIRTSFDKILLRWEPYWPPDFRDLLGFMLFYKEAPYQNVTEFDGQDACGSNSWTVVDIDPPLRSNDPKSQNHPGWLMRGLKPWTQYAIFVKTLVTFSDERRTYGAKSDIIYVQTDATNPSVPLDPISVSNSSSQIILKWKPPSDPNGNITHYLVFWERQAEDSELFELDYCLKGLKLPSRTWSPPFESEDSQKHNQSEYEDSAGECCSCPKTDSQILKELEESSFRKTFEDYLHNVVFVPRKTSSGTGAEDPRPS
Sequence of Insulin receptor (Homo sapiens) (P06213 763-1382 limits assumed): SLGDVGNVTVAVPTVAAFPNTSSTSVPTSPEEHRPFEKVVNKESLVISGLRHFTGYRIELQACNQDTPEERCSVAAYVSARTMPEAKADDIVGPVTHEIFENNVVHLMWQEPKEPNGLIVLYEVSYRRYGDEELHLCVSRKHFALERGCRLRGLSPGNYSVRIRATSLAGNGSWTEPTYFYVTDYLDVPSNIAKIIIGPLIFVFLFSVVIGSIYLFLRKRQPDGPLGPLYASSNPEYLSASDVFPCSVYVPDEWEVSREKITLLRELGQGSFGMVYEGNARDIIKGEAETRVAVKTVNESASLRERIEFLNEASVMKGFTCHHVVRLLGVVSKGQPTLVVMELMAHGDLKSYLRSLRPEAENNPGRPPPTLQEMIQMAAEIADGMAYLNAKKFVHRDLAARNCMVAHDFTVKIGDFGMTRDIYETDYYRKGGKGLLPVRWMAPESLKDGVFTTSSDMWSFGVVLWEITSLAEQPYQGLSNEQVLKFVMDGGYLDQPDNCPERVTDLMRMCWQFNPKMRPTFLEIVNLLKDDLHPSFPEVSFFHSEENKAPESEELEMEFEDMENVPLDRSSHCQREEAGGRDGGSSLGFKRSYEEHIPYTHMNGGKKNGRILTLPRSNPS
Sequence of BDNF/NT-3 growth factors receptor (Homo sapiens) (Q16620 32-822 limits assumed): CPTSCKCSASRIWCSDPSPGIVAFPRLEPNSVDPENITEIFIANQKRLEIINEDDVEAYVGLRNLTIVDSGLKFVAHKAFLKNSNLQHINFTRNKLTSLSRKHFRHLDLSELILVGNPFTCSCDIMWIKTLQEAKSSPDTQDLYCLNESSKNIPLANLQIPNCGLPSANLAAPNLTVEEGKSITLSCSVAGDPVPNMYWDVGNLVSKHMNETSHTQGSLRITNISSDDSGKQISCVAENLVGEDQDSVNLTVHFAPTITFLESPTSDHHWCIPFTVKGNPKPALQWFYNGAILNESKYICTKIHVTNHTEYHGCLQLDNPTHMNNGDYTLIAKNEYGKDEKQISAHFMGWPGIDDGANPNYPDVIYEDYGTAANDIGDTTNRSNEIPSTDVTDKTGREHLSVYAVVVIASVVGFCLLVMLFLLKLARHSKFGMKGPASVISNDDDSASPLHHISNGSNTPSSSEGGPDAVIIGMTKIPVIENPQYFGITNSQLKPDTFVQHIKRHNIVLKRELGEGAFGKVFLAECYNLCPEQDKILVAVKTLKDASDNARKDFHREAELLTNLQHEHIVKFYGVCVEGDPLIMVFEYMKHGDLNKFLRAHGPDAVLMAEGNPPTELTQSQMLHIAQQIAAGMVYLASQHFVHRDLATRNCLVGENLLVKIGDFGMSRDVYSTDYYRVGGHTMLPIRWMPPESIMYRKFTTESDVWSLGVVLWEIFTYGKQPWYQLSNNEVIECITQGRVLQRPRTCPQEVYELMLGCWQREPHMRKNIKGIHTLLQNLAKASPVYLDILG
Sequence of RAC-alpha serine/threonine-protein kinase (P31749 whole entry): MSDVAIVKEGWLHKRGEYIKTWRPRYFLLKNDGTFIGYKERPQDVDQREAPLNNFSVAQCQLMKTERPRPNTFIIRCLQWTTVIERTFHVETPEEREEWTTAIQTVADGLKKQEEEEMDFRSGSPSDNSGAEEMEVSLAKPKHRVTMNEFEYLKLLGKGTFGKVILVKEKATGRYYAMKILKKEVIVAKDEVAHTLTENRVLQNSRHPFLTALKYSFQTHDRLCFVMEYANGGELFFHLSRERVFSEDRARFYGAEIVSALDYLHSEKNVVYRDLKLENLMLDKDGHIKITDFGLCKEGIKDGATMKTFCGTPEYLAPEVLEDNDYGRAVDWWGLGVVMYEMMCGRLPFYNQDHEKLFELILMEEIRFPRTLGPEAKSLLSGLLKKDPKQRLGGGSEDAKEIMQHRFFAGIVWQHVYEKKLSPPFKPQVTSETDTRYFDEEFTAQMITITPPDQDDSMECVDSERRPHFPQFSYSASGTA

Consider `CC(=O)OC[C@H]1O[C@@H](O[C@H]2[C@H](OC(C)=O)[C@@H](OC(C)=O)[C@H](n3[se]c4ccccc4c3=O)O[C@@H]2COC(C)=O)[C@H](OC(C)=O)[C@@H](OC(C)=O)[C@H]1OC(C)=O`, for which the Activity entry with Mus musculus [1] and in the data set with Mus musculus [3] was “Non-toxic” each time. Further, in the data set with MDA-MB-231 [2], the “growth inhibition (GI)” value was “Active”. Also, in the data set with MDA-MB-231 [4], the outcome was Active. In addition, the inhibition in data set [5] and in data set [6] was 0% throughout. Further, the inhibition entry with Cancer cell lines was “Active”.
Regarding `CC(=O)OC[C@H]1O[C@@H](NC(=O)CCCn2[se]c3ccccc3c2=O)[C@H](OC(C)=O)[C@@H](OC(C)=O)[C@@H]1OC(C)=O`, the concentration for half-maximal inhibition (IC50) stood at 920 nM at Focal adhesion kinase 1 [7], 800 nM in [8] and 740 nM in [9]. Besides, the inhibition in [5] and in data set [6] was 0% each time.
Turning to `O=c1c2ccccc2[se]n1-c1ccccc1` [EBSELEN], the Activity result in the data set with Mus musculus [1] and in the data set with Mus musculus [3] was “Non-toxic” in each case. Further, in the data set on MDA-MB-231 [2], the “growth inhibition (GI)” value is “inactive”. The inhibition result in the data set with MDA-MB-231 [10], at Focal adhesion kinase 1 [11] and in the data set with Cancer cell lines was “inactive” throughout. Further, in the data set on MDA-MB-231 [12], the result was inactive. Besides, the inhibition in [5] and in data set [6] was 0% in each case.
With `O=C(CCCn1[se]c2ccccc2c1=O)N[C@@H]1O[C@H](CO)[C@@H](O)[C@H](O)[C@H]1O`, the results for the IC50 (at Focal adhesion kinase 1 [7]; in [8]; in data set [9]) were 960 nM, 880 nM and 730 nM, respectively. Besides, the inhibition in data set [5] and in data set [6] was 0% in each case.

Source of the values: ChEMBL document CHEMBL1938284, “Synthesis and biological activity of novel organoselenium derivatives targeting multiple kinases and capable of inhibiting cancer progression to metastases” (Eur J Med Chem, 2012).
